Assay outcomes: PubChem, Johns Hopkins Ion Channel Center
RGS4 pot: RGS4 potentiators or activators, primary screen, cell-based, HEK293 M3R inducible RGS4, calcium flux. carbachol calcium flux Fluo4; active compounds read low. B-score at 10 µM. hit rate 0.92% among 310,000. AID 463111, 2010;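 active = B-score of the integrated calcium signal more than 4 SD below the library mean, with starting fluorescence not abnormally high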;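 note: negative B-score means reduced calcium response which marks RGS4 activation or potentiation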
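Reagent: ECmax carbachol challenge; Test system: M3R-expressing HEK293 line, RGS4 induced by doxycycline; Schedule: overnight RGS4 induction, 30 min dye load 37 °C, 20 min compound RT; Detection: calcium dye Fluo4 fluorescence; Read-out: Agonist-evoked peak-minus-minimum fluorescence over baseline, integrated ratio, B score.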
RGS4 inh: RGS4 inhibitors, primary screen, cell-based, HEK293 M3R inducible RGS4, calcium flux | B-score at 10 µM | Regulator of G-protein signaling 4 (Homo sapiens), P49798 | Fluo-4 calcium flux; active compounds read high; triggered by carbachol at its EC20 | hit rate 0.45% among 310,000;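 active = B-score, a plate-corrected calcium signal, over three deviations above library mean, with baseline fluorescence within five deviations of library mean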;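 note: RGS4 expression induced by doxycycline in cells with stable M3 receptor; B-score is computed from the integrated fluorescence ratio over baseline after carbachol; higher B-score means a larger calcium signal and so more RGS4 inhibition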
Target sequence (P49798 whole entry, looked up): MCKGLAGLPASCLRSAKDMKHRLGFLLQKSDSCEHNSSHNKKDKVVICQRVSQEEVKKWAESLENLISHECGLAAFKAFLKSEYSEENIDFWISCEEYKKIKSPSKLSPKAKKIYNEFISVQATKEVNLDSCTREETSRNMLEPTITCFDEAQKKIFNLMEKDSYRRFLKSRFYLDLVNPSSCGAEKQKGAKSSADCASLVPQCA
MrgX1 allo act: positive allosteric modulators of MrgX1, primary screen, HEK293 cells, Fluo-4 calcium flux; Mas-related G-protein coupled receptor member X1 (Homo sapiens), Q96LB2; FDSS; active compounds read high; hit rate 0.63% among 310,000; AID 588675, 2011; B-score at 10 µM;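 active = plate-corrected calcium response at least 3 library SD above typical, normal starting fluorescence, not activating the receptor alone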;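 note: compound read alongside a low EC10 to EC30 dose of BAM8-22 agonist; peak minus trough fluorescence over baseline measured at the second addition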
Target sequence (Q96LB2 whole entry, looked up): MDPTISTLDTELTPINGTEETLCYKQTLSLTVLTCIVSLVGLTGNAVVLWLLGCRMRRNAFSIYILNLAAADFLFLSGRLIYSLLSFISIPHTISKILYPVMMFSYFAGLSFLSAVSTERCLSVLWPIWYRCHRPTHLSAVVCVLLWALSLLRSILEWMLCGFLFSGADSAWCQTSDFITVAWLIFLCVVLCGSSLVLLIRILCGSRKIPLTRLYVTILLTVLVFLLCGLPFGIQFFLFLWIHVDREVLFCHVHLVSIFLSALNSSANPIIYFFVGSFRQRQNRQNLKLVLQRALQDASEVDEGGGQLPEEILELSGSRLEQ
MrgX1 ag: agonists of human MrgX1 receptor, primary screen, HEK293 cells, Fluo-4 calcium flux; Mas-related G-protein coupled receptor member X1 (Homo sapiens), Q96LB2; AID 588627, 2011; Fluo-4 calcium fluorescence, agonist mode; active compounds read high; hit rate 0.44% among 310,000; B-score at 10 µM;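 active = calcium response B-score plate-corrected fluorescence ratio at least 3 library SD, with starting fluorescence B-score inside 5 SD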
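times = overnight plating, then 30 min 37 °C plus 30 min room-temperature dye loading | assay system = stable human MrgX1 HEK293 cell line | input = fifteen thousand cells per well | signal = kinetic calcium dye fluorescence, Fluo-4 NW | dosing = compound delivered in addition one of three | read-out = B-scored fluorescence response ratio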
MrgX1 antag: antagonists of human MrgX1 receptor, primary screen, HEK293 cells, Fluo-4 calcium flux | Mas-related G-protein coupled receptor member X1 (Homo sapiens), Q96LB2 | BAM8-22 antagonism; active compounds read low | B-score at 10 µM | hit rate 1.3% among 310,000 | AID 588676, 2011;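 active = calcium-response B-score plate-corrected more than 3 library SD below zero, starting fluorescence within 5 deviations, no agonist response on first addition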;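 note: peak minus trough fluorescence over baseline after final BAM8-22 challenge near maximal dose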
MrgX1 ag reconf: MrgX1 receptor agonists, duplicate retest, confirmation, HEK293 cells, Fluo-4 calcium flux | shares compounds with MrgX1 ag | AID 602412, 2012 | Fluo-4 calcium fluorescence, FDSS | hit rate 78% among 600 | activation, % at 10 µM;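 active = calcium signal rise, corrected for plate position, at least 3 library SD high, with starting brightness within 5 such deviations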; note: reference of the scale not given here
MrgX1 PAM conf: MrgX1 positive allosteric modulators, duplicate retest, confirmation, HEK293 cells, Fluo-4 calcium flux | shares compounds with MrgX1 allo act | Fluo-4 calcium fluorescence, FDSS | activation (ratio percentage), % at 10 µM | hit rate 13% among 1,200 | AID 602413, 2012;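 active = ratio at least 3 SD above the weak peptide control, stable starting fluorescence, no direct agonism earlier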;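 note: compound followed by low BAM8-22 agonist challenge near EC20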
MrgX1 antag conf: MrgX1 receptor antagonists, duplicate retest, confirmation, HEK293 cells, Fluo-4 calcium flux. shares compounds with MrgX1 antag. BAM8-22 calcium flux; active compounds read low. remaining BAM8-22 calcium response % of control (active compounds read low), % at 10 µM. hit rate 19% among 2,300. AID 602420, 2012;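 active = remaining agonist calcium response no higher than 100% minus 3 SD of agonist-only control wells, with starting fluorescence near control levels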;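 note: agonist BAM8-22 given at a near maximal EC90 to ECmax level; peak minus minimum fluorescence divided by baseline after agonist addition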
HEK293 Ca flux: nonspecific calcium signal in parental HEK293, confirmation, counter-screen for MrgX1 antagonist project, parental HEK293 cells, Fluo-4 calcium flux; shares compounds with MrgX1 antag; Fluo-4 calcium fluorescence, FDSS; fluorescence ratio F(max-min)/F0 at 10 µM; hit rate 2% among 4,000; AID 624111, 2012;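 active = duplicate-averaged calcium fluorescence ratio at least three times the standard deviation of buffer wells, a nonspecific response in parental cells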
HEK293 Ca counter: calcium response in parental HEK293 cells, primary screen, counter-screen for MrgX1 allosteric activator project, cell-based, Fluo-4 calcium flux, duplicate; shares compounds with MrgX1 antag; Fluo-4 fluorescence ratio; active compounds read high; fluorescence ratio F(max-min)/F0 at 10 µM; AID 624114, 2012; hit rate 0.4% among 4,000;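 active = calcium fluorescence ratio, averaged over duplicates, at least 3 SD of the buffer-well ratio, meaning a nonspecific response in receptor-free cells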;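 note: untransfected parental HEK293 lacking MrgX1 used as counterscreen for MrgX1 allosteric activators; fluorescence change taken during the second addition on a kinetic imager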
HEK293 Ca cntr2: calcium response in parental HEK293 cells, primary screen, counter-screen for MrgX1 agonist project, cell-based, Fluo-4 calcium flux, duplicate, agonist mode | hit rate 8.7% among 4,000 | Fluo-4 calcium fluorescence (FDSS); active compounds read high | shares compounds with MrgX1 antag | AID 624115, 2012 | fluorescence ratio F(max-min)/F0 at 10 µM;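 active = calcium fluorescence ratio at least three times the spread of buffer wells, meaning a non-specific response in parental cells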
Active calls of the source: *; i = inactive; x = not tested or not shown. Most compounds without a hit are left out; they make up all but 3.5% or so of the library.

SMILES | RGS4 pot | RGS4 inh | MrgX1 allo act | MrgX1 ag | MrgX1 antag | MrgX1 PAM conf | HEK293 Ca flux | HEK293 Ca counter | HEK293 Ca cntr2 | others
CCC(C)c1ccccc1NC(=S)NC(=O)c1ccco1 (configuration not stated) | i | i | 7.43* | i | i | i | i | i | i
CCCNC(=O)CN1CCC(c2nc3ccccc3[nH]2)CC1 | i | i | 11.6* | i | i | i | i | i | i
CC1=CC(C)(C)N2C(=O)C3(C(C#N)=C(N)OC4=C3C(=O)CCC4)c3c(C)c(C)cc1c32 (configuration not stated) | i | i | i | i | i | x | x | x | x
Cc1ccn2c(Nc3ccccc3C)c(-c3ccccn3)nc2c1 | i | i | 9.14* | i | i | i | i | i | i
CC1Cc2ccccc2N1C(=O)C1CCCN(S(=O)(=O)c2cccc3cccnc23)C1 (configuration not stated) | x | x | 8.91* | i | i | 8.6%* | i | i | i
N/C(=N\OC(=O)c1ccc2ccccc2c1)c1ccccc1Cl | i | i | i | i | i | x | x | x | x
O=C(NC1CCCCCCC1)c1ccc(Br)o1 | i | i | i | i | -4.68* | x | i | i | i | MrgX1 antag conf=i
Cc1cccc2sc(NS(=O)(=O)c3ccccc3)nc12 | i | i | 8.32* | i | i | i | i | i | i
Cc1cccc(NC(=O)c2oc3ccc(S(=O)(=O)N4CCOCC4)cc3c2C)c1C | i | i | i | i | -4.76* | x | i | i | i | MrgX1 antag conf=i
CCOC(=O)CSc1nc(-c2ccncc2)ccc1C#N | i | i | i | 29.5* | i | x | i | i | i | MrgX1 ag reconf=149.8%*
COc1cccc(CNc2ccccn2)c1O | i | i | i | i | i | x | x | x | x
O=C(N/N=C\c1c(O)ccc2ccccc12)c1ccc(S(=O)(=O)N2CCCCC2)cc1 | i | i | 19.6* | i | i | i | 0.418* | i | 65.1*
CC(=O)N1CN(CCCn2ccnc2)Cc2c1sc1c2CCCC1 | i | i | i | i | -5.76* | x | i | i | i | MrgX1 antag conf=i
O=C(Nc1ccc(Cl)cc1)c1ccc2ncsc2c1 | i | i | i | i | i | x | x | x | x
COc1ccc(/C=C2/C(=N)N3C(=NC2=O)Sc2cc(S(C)(=O)=O)ccc23)cc1OC | i | i | 37.1* | i | i | 17.4%* | i | i | i
CC(C)(C)Nc1ncnc2c1cnn2-c1ccccc1 | i | i | 7.72* | i | i | i | i | i | i
Cc1ccc(C(c2sc3nc(C)nn3c2O)N2CCN(CCO)CC2)cc1 (configuration not stated) | i | i | i | i | i | x | x | x | x
C=C(C)Cn1c(SCC(=O)O)nnc1-c1ccccc1 | i | i | i | i | i | x | x | x | x
CC(CCc1ccccc1)NC(=S)NC(=O)c1ccco1 (configuration not stated) | i | i | 14.2* | i | i | i | i | i | i
CCOC(=O)c1c(NC(=O)C(NCCN(C)C)c2ccccc2)sc2c1CCCC2 (configuration not stated) | i | i | i | i | i | x | x | x | x
CN1C(=O)C(O)(C2CCCCCC2=O)c2ccccc21 (configuration not stated) | i | i | i | i | i | x | x | x | x
Cc1cc(N(C)C)c(C#N)c(N2CCCCC2)n1 | i | i | i | i | i | x | x | x | x
C1CCCN(CCCCN2CCCCCC2)CC1 | i | i | i | i | i | x | x | x | x
CCOc1ccc(S(=O)(=O)N(CC)CC)cc1NC(=O)c1ccc(N2CCCC2=O)cc1 | i | i | i | i | i | x | x | x | x
Cc1ccccc1CCNC(=O)Cn1ccc2cc(S(=O)(=O)N3CCCC3)ccc21 | i | i | 7.15* | i | i | i | i | i | i
SMILES | RGS4 pot | RGS4 inh | MrgX1 allo act | MrgX1 ag | MrgX1 antag | MrgX1 PAM conf | HEK293 Ca flux | HEK293 Ca counter | HEK293 Ca cntr2 | others
COc1ccc(CCN2CC(C(=O)NCc3nc4ccccc4n3C)CCC2=O)cc1 (configuration not stated) | i | i | i | i | i | x | x | x | x
Cc1c(/C=N/NC(=O)c2ccc(O)cc2)c2ccccn2c1C(=O)c1ccc(F)cc1 | i | i | i | i | i | x | x | x | x
CCOC(=O)[C@@H]1[C@H]2COc3ccc(Br)cc3[C@@H]2N2C(=O)N(c3ccc(Br)cc3)C(=O)[C@]12C | i | i | i | i | i | x | x | x | x
CC(C)c1nnc(NC(=O)c2nc(S(=O)(=O)Cc3ccccc3)ncc2Cl)s1 | i | i | i | i | -5.27* | x | i | i | i | MrgX1 antag conf=81.2%*
Cc1cccc(NC(=O)CSc2nc3ccccc3o2)c1 | i | i | i | i | i | x | x | x | x
CN1CCCN(S(=O)(=O)c2ccc(O)c(C(=O)O)c2)CC1 | i | i | i | i | i | x | x | x | x
O=C(c1cc2cc(F)ccc2[nH]1)N1CCCC(Nc2ccc(F)cc2)C1 (configuration not stated) | i | i | 12.6* | i | i | i | i | i | i
CS(=O)(=O)c1ccc(Cl)c(NC(=O)COc2ccc3c(c2)CCC3)c1 | i | i | i | i | i | x | x | x | x
Cc1occc(=O)c1O | i | i | i | i | i | x | x | x | x
CC(C)N(C(=O)COc1ccc(Br)cc1Cl)C(C)C | i | i | 21.2* | i | i | 6.4%* | i | i | i
